Assay results as given in PubChem BioAssay AID1496 (Sanford-Burnham Center for Chemical Genomics, 2009).
Values joined by “and” are separate entries in the source; they are usually repeats but may differ in a detail not shown here. Equal values may be shown once. The campaign covered roughly 220,000 compounds. About 990 (0.45%) were called active.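 How the source made its calls: active means inhibition over about 50% at 20 µM in the single-dose screen (limit read from the data); inactive means the rest.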 Only a selection was taken, and actives are over-represented in it overall. Some compounds were tested as several samples or in several runs, with calls that do not always agree.

What follows are compounds tested against Runt-related transcription factor 1 (Homo sapiens) + Core-binding factor subunit beta (Homo sapiens) (UniProt Q01196+Q13951) (assay: inhibitors of RUNX1 Runt–CBFb binding, primary screen, biochemical, FRET, Cerulean-Runt, Venus-CBFb, uHTS (AID 1496;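 further: 0% = DMSO wells and 100% = excess unlabeled CBFb competitor control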)). Settings: Cerulean-Runt/Venus-CBFb FRET ratio 530/480, 1 h; at 20 µM; stronger effect = higher value.
Chain of Runt-related transcription factor 1 (Homo sapiens) + Core-binding factor subunit beta (Homo sapiens) (Q01196 whole entry, looked up, the tested form may be a part): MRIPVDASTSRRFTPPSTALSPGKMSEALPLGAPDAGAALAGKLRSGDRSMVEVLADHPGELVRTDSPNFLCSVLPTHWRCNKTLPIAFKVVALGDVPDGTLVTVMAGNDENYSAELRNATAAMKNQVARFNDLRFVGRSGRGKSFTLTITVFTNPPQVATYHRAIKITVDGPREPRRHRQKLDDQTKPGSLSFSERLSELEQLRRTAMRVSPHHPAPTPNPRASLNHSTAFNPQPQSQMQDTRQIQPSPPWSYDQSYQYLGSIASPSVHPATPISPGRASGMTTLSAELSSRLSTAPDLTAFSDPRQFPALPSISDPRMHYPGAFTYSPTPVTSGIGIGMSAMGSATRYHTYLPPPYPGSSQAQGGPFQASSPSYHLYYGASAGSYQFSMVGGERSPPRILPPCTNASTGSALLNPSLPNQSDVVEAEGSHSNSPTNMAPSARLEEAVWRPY
Chain of Runt-related transcription factor 1 (Homo sapiens) + Core-binding factor subunit beta (Homo sapiens) (Q13951 whole entry, looked up, the tested form may be a part): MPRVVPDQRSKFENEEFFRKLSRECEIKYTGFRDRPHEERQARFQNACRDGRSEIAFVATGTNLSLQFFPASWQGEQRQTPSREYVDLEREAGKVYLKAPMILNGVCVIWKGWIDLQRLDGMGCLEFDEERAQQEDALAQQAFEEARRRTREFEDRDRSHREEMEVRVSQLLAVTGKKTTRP
In short: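 System: Cerulean-labeled Runt domain protein | Quantity: 100 nM of each labeled protein | Schedule: 1 h compound exposure, room temperature | Detection: Fluorescence energy transfer, 422 nm excitation, 530/480 nm emission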
`COc1ccc(S(=O)(=O)Nc2ccc3oc(C)c(C(C)=O)c3c2)cc1` was tested, and the inhibition was 0.3% (inactive).
In the case of `O=C(NCc1ccco1)C1CCCN(S(=O)(=O)c2ccccc2)C1` (stereo not drawn), the inhibition is reported as -0.1% (inactive).
`Cn1c(CC2Sc3ccccc3NC2=O)nnc1SCC(=O)c1ccc(Cl)cc1` (stereo not drawn) was tested, and the inhibition was 1.9% (inactive).
In the case of `CCOC(=O)C1CCN(C(=O)Cn2cc(C#N)c3ccccc32)CC1`, the inhibition is reported as 0.6% (inactive).
In the case of `N#CC1=C(N)OC2=C(C(=O)CCC2)C1C1CC=CCC1` (stereo not drawn), the inhibition is reported as -0.5% (inactive).
`Brc1ccc(CSc2ccc(-c3ccco3)nn2)cc1` was tested, and the inhibition was 53.3% (active).
In the case of `Cc1ccc2nc(NCCCNC(=O)c3cnccn3)c(C#N)cc2c1`, the inhibition is reported as 21.2% (inactive).
In the case of `O=C1c2ccccc2S(=O)(=O)N1CC(O)Cn1c2ccccc2c2ccccc21` (stereo not drawn), the inhibition is reported as -0.7% (inactive).
With `CCN1C(=O)/C(=C2/Sc3ccccc3N2CCCS(=O)(=O)O)SC1=S` the inhibition was 44.8% (inactive) and 56.4% (active).
With `CCOc1ccc2sc(NS(=O)(=O)c3ccc(N)cc3)nc2c1` the inhibition was 0.7% (inactive).
In the case of `O=C(O)CCc1cccnc1`, the inhibition is reported as -0.7% (inactive).
`O=C1c2ccccc2C(Nc2ccc3c(c2)OCCO3)N1Cc1ccco1` (stereo not drawn) was tested, and the inhibition was 70% (active).
With `Cc1ccc(-c2cn3cc([N+](=O)[O-])ccc3n2)cc1` the inhibition was 67.1% (active).
`COc1ccc(/C=C2\N=C3CCCN3C2=O)cc1` was tested, and the inhibition was 1.1% (inactive).
For `CCOc1ccc(-c2nc(N)ncc2-c2ccccc2OC)c(O)c1`, the inhibition was -2.9% (inactive).
For `O=C(Cn1c(-c2ccccn2)nc2ccccc21)NCCN1CCOCC1`, the inhibition was 0.6% (inactive).
`COc1ccc(OC(C)C(=O)NCCc2nc3ccccc3[nH]2)cc1` (stereo not drawn) was tested, and the inhibition was -0.9% (inactive).
With `Cc1onc(-c2c(Cl)cccc2Cl)c1C(=O)NNC(=O)c1c(-c2c(Cl)cccc2Cl)noc1C` the inhibition was 0.7% (inactive).
In the case of `CCCC(=O)N1c2ccccc2NC2=C(C(=O)CCC2)C1c1ccc(F)cc1` (stereo not drawn), the inhibition is reported as -0.4% (inactive).
With `CC(=O)c1sc(NC(=O)CCCOc2ccccc2C)nc1C` the inhibition was 0.4% (inactive).
With `COc1ccc(CNC(=O)c2cc3c(=O)n4ccccc4nc3n(CC3CCCO3)c2=N)cc1` (stereo not drawn) the inhibition was 85.6% (active).
For `CCCCN1CCNC1=S`, the inhibition was 0.1% (inactive).
For `COC(=O)c1ccc(C(=O)OC)c(NC(=S)N2CCN(c3cc(Cl)ccc3C)CC2)c1`, the inhibition was 9.1% (inactive).
For `COc1cccc2sc(NNC(=O)c3nc4ccccc4s3)nc12`, the inhibition was 32.7% (inactive).
In the case of `C=CCNC(=S)NNC(=O)c1cc(Cl)ccc1OC`, the inhibition is reported as 0.2% (inactive).
`O=C(NC1CCCCC1)C1c2ccccc2C(=O)N1Cc1ccco1` (stereo not drawn) was tested, and the inhibition was 1.8% (inactive).
For `COc1ccc(C2C(C#N)=C(N)Oc3cc(N)ccc32)cc1OC` (stereo not drawn), the inhibition was 77.7% (active).
In the case of `Cc1cc(C)n(CC(C)NCc2c(C(=O)N3CCOCC3)nc3c(C)cccn23)n1` (stereo not drawn), the inhibition is reported as 0.6% (inactive).
For `O=C(O)/C=C/c1ccc2c(c1)OCCO2`, the inhibition was 1.9% (inactive).
With `Cc1ccc(S(=O)(=O)Nc2ccc3ncccc3c2)cc1` the inhibition was -1.3% (inactive).
In the case of `CCCN(c1ccc(C)cc1)c1nc(=O)c2cccnc2s1`, the inhibition is reported as 0.8% (inactive).
With `COc1ccc(Br)c2c1C(=O)CC2` the inhibition was -4% (inactive).
For `COCCCn1c(CCC(=O)O)ccc1-c1ccc(F)cc1`, the inhibition was 3.3% (inactive).
For `CC(=O)Nc1nc2c(s1)C(=O)NCC(C)(C)C2`, the inhibition was 1% (inactive).
For `COC(=O)C1=CN(C)C=C(C(=O)OC)C1c1ccc(Cl)cc1Cl`, the inhibition was 110% (active).
In the case of `O=C(O)c1ccccc1C(=O)Nc1ccccc1[N+](=O)[O-]`, the inhibition is reported as -1.2% (inactive).
In the case of `C=CCSc1nnc(NC(=O)c2ccc(NC(C)=O)cc2)s1`, the inhibition is reported as 0% (inactive).
For `CCNc1nc(NCC)nc(N/N=C/c2ccc(O)c(OC)c2)n1`, the inhibition was 10% (inactive).
`COc1ccc(CCNC(=O)Cn2c(=O)n(CC3CCCO3)c(=O)c3ccccc32)cc1OC` (stereo not drawn) was tested, and the inhibition was -0.8% (inactive).
In the case of `COc1cccc2c(=O)n(CC(=O)N3CCCCCC3)ccc12`, the inhibition is reported as 0.5% (inactive).
`CCOC(=O)c1c(NC(=S)Nc2ccccc2C)sc2c1CCC2` was tested, and the inhibition was 10.3% (inactive).
`CCN(CC)C(=O)Oc1ccc(Br)cc1C(=O)Nc1ccc(F)c(Cl)c1` was tested, and the inhibition was 0.6% (inactive).
With `Cc1ccc(-n2cc3ccc([N+](=O)[O-])cc3n2)cc1` the inhibition was -12.8% (inactive).
In the case of `COC(=O)C1=C(C)OC(N)=C(C#N)C1c1cc(OC)ccc1OC` (stereo not drawn), the inhibition is reported as -2.5% (inactive).
With `CCn1c(SCC(=O)N/N=C/c2ccncc2)nc2ccccc21` the inhibition was -0.7% (inactive).
`O=c1[nH]c2ccccc2n2c(-c3ccccc3)nnc12` was tested, and the inhibition was 53% (active).
In the case of `O=c1oc2c(CN3CCCCC3)c(O)ccc2c2c1CCCCC2`, the inhibition is reported as 72.8% (active).
With `Cc1ccnc(N2C(=O)c3ccccc3C2Nc2ccc3c(c2)OCCO3)c1` (stereo not drawn) the inhibition was 1.5% (inactive).
With `Clc1ccc(C[n+]2cc(-c3ccc(Cl)cc3)n3c2CCC3)cc1` the inhibition was 0.1% (inactive).
For `CC[C@@H](C)[C@@H](C(=O)N1CCN(C(=O)OC(C)(C)C)CC1)n1cc(CCC(=O)O)nn1`, the inhibition was 2.1% (inactive).
In the case of `CC1=NNC(=O)C1CCC(=O)N/N=C(\C)c1ccc(Cl)cc1` (stereo not drawn), the inhibition is reported as -1.6% (inactive).
With `COCCCn1c2nc3ccccc3nc2c2c(=O)n(Cc3ccc(Cl)cc3)c(C)nc21` the inhibition was 0.1% (inactive).
With `CCCC(=O)Nc1nnc(-c2ccccc2)o1` the inhibition was 0.1% (inactive).
`Oc1c(Br)cc(/C=N/NC(=S)NCC2CCCO2)cc1Br` (stereo not drawn) was tested, and the inhibition was 0.6% (inactive).
With `COC(=O)c1ccc(COc2cc([N+](=O)[O-])cc3cccnc23)cc1` the inhibition was -0.8% (inactive).
With `O=c1cc(CN2CCN(S(=O)(=O)/C=C/c3ccccc3)CC2)c2ccc(O)cc2o1` the inhibition was 74.1% (active).
For `COc1cccc(CC(=O)Nc2ccc(-c3csc(C)n3)cc2)c1`, the inhibition was -1.8% (inactive).
With `Cc1cccc(-n2c(N)c(C(=O)N3CCN(C)CC3)sc2=S)c1` the inhibition was 55.8% (active).
In the case of `COc1ccc(Cl)cc1CSc1ncn[nH]1`, the inhibition is reported as -0.7% (inactive).
In the case of `COC(=O)c1cc(NC(=O)c2cc(C(C)(C)C)nn2Cc2cccc(C)c2)ccc1N1CCOCC1`, the inhibition is reported as -4% (inactive).
In the case of `O=C(Nc1ccc(S(=O)(=O)Nc2nccs2)cc1)c1cc(-c2ccncc2)nc2ccccc12`, the inhibition is reported as -7.7% (inactive).
In the case of `COc1cccc(Nc2nc(N)c([N+](=O)[O-])c(NCc3ccco3)n2)c1`, the inhibition is reported as 0.2% (inactive).
With `CCc1c(C)nc2c(-c3ccccc3)c(C)nn2c1Nc1ccc(NC(C)=O)cc1` the inhibition was -2.4% (inactive).
